Laboratory results taken from ChEMBL document CHEMBL4351020, “Application of hydrazino and hydrazido linkers to connect benzenesulfonamides with hydrophilic/phobic tails for targeting the middle region of human carbonic anhydrases active site: Selective inhibitors of hCA IX” (Eur J Med Chem, 2019).

Assays:
Carbonic anhydrase 2 = Carbonic anhydrase 2 (Homo sapiens, UniProt P00918); assay: Inhibition of human recombinant carbonic anhydrase 2 expressed in Escherichia coli by stopped flow CO2 hydration assay
Carbonic anhydrase 9 = Carbonic anhydrase 9 (Homo sapiens, UniProt Q16790)
Carbonic anhydrase 1 = Carbonic anhydrase 1 (Homo sapiens, UniProt P00915); assay: Inhibition of human recombinant carbonic anhydrase 1 expressed in Escherichia coli by stopped flow CO2 hydration assay
MCF7 [1] = assay: Antiproliferative activity against human MCF7 cells measured after 48 hrs under normoxia condition by MTT assay; assay type: functional, cell-based; settings: MCF7, 48 h
In short: (§1)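 MCF-7 (ATCC) grown in DMEM with 10% heat-inactivated FBS, 1% L-glutamine (2.5 mM), HEPES (10 mM), 50 µg/mL gentamycin, at 37 C, 5% CO2. Hypoxia induced chemically with CoCl2 (100 µM); normoxic cells without it. Viability by MTT colorimetric assay after 48 h exposure; IC50 is the concentration giving 50% growth inhibition relative to untreated controls.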

MCF7 [2] = assay: Antiproliferative activity against human MCF7 cells measured after 48 hrs under hypoxia condition by MTT assay; assay type: functional, cell-based; settings: MCF7, 48 h; in short: as §1
MCF7 [3] = assay: Induction of cell cycle arrest in human MCF7 cells assessed as accumulation at G0/G1 phase at IC50 after 24 hrs by propidium iodide staining based flow cytometric analysis (reference value: 56.27%); assay type: functional
MCF7 [4] = assay: Induction of cell cycle arrest in human MCF7 cells assessed as accumulation at Pre-G1 phase at IC50 after 24 hrs by propidium iodide staining based flow cytometric analysis (reference value: 1.89%); assay type: functional
MCF7 [5] = assay: Induction of cell cycle arrest in human MCF7 cells assessed as accumulation at G2/M phase at IC50 after 24 hrs by propidium iodide staining based flow cytometric analysis (reference value: 2.37%); assay type: functional
MCF7 [6] = assay: Induction of apoptosis in human MCF7 cells assessed as early apoptotic cells by Annexin V-FITC/propidium iodide staining based flow cytometry (reference value: 1.05%); assay type: functional
MCF7 [7] = assay: Induction of apoptosis in human MCF7 cells assessed as necrotic cells by Annexin V-FITC/propidium iodide staining based flow cytometry (reference value: 0.35%); assay type: functional
MCF7 [8] = assay: Induction of apoptosis in human MCF7 cells assessed as late apoptotic cells by Annexin V-FITC/propidium iodide staining based flow cytometry (reference value: 0.49%); assay type: functional
MCF7 [9] = assay: Induction of cell cycle arrest in human MCF7 cells assessed as accumulation at S phase at IC50 after 24 hrs by propidium iodide staining based flow cytometric analysis (reference value: 41.36%); assay type: functional
MCF7 [10] = assay: Induction of apoptosis in human MCF7 cells assessed as total apoptotic cells by Annexin V-FITC/propidium iodide staining based flow cytometry (reference value: 1.54%); assay type: functional

Chain of Carbonic anhydrase 1 (P00915 whole entry): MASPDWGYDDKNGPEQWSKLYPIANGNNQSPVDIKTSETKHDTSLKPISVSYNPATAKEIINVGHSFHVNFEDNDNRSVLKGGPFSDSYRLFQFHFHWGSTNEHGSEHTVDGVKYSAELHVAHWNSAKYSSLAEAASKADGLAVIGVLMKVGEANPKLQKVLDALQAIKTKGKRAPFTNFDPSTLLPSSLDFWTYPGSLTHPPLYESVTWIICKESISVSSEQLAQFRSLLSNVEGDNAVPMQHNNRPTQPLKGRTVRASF

| Structure (SMILES) | Ki (Carbonic anhydrase 2) [µM] | Ki (Carbonic anhydrase 9) [µM] | Ki (Carbonic anhydrase 1) [µM] | also measured |
| --- | --- | --- | --- | --- |
| NS(=O)(=O)c1ccc(N/N=C/c2ccc(-n3nnc4ccccc43)cc2)cc1 | 0.0946 | 0.0463 | 0.24 |  |
| NS(=O)(=O)c1ccc(C(=O)N/N=C/c2ccc(N3CCOCC3)cc2)cc1 | 0.0156 | 0.0086 | 0.175 |  |
| NS(=O)(=O)c1ccc(C(=O)N/N=C/c2ccc(-n3nnc4ccccc43)cc2)cc1 | 0.0623 | 0.0237 | 0.357 |  |
| C/C(=N\Nc1ccc(S(N)(=O)=O)cc1)c1ccc(N2CCCCC2)cc1 | 0.0692 | 0.0072 | 0.111 |  |
| NS(=O)(=O)c1ccc(N/N=C/c2ccc(N3CCCCC3)cc2)cc1 | 0.024 | 0.0209 | 0.101 |  |
| NS(=O)(=O)c1ccc(C(=O)N/N=C/c2ccc(N3CCCCC3)cc2)cc1 | 0.0093 | 0.0033 | 0.153 |  |
| NS(=O)(=O)c1ccc(C(=O)N/N=C/c2ccc(N3CCCC3)cc2)cc1 | 0.0125 | 0.0031 | 0.347 |  |
| NS(=O)(=O)c1ccc(N/N=C/c2ccc(N3CCCC3)cc2)cc1 | 0.0299 | 0.0194 | 0.0962 |  |
| C/C(=N\Nc1ccc(S(N)(=O)=O)cc1)c1ccc(N2CCCC2)cc1 | 0.0577 | 0.0183 | 0.0954 |  |
| C/C(=N\Nc1ccc(S(N)(=O)=O)cc1)c1ccc(N2CCOCC2)cc1 | 0.0656 | 0.0089 | 0.149 |  |
| C/C(=N\NC(=O)c1ccc(S(N)(=O)=O)cc1)c1ccc(N2C(=O)c3c(Cl)c(Cl)c(Cl)c(Cl)c3C2=O)cc1 |  | 0.0173 |  |  |
| NS(=O)(=O)c1ccc(N/N=C/c2ccc(N3CCOCC3)cc2)cc1 | 0.0345 | 0.0165 | 0.0874 |  |
| C/C(=N\Nc1ccc(S(N)(=O)=O)cc1)c1ccc(N2CCN(C)CC2)cc1 | 0.0895 | 0.002 | 0.266 | IC50 (MCF7 [1]): 7.72 µM; IC50 (MCF7 [2]): 17.3 µM |
| NS(=O)(=O)c1ccc(N/N=C/c2ccc(-n3ccnc3)cc2)cc1 | 0.0179 | 0.0146 | 0.0768 |  |
| NS(=O)(=O)c1ccc(C(=O)N/N=C/c2ccc(-n3ccnc3)cc2)cc1 | 0.0082 | 0.0101 | 0.13 | Activity (MCF7 [3]): 36.49%; Activity (MCF7 [4]): 19.36%; Activity (MCF7 [5]): 33.85%; IC50 (MCF7 [1]): 3.32 µM; Activity (MCF7 [6]): 4.29%; Activity (MCF7 [7]): 3.14%; Activity (MCF7 [8]): 11.93%; IC50 (MCF7 [2]): 8.53 µM; Activity (MCF7 [9]): 29.66%; Activity (MCF7 [10]): 16.22% |
